Assay results as given in ChEMBL document CHEMBL1667748, “Synthesis and anti-inflammatory evaluation of some new acyl-hydrazones bearing 2-aryl-thiazole” (2011).
Calls of active or inactive are those of the source. No cut-off for these calls is given here.

Legend:
[1] = tested on: Rattus norvegicus; assay: Antiinflammatory activity against Wistar-Bratislava albino rat assessed as leukocyte count at 3.2 mg/kg, ip (Rbv = 4952.7+/-436.9 number/mm'3); format: functional; conditions: route intraperitoneal
[2] = tested on: Rattus norvegicus; assay: Antiinflammatory activity against Wistar-Bratislava albino rat assessed as monocyte count at 3.2 mg/kg, ip (Rbv = 7.6+/-0.45%); format: functional; conditions: route intraperitoneal
[3] = tested on: Rattus norvegicus; assay: Antiinflammatory activity against Wistar-Bratislava albino rat assessed as lymphocyte count at 3.2 mg/kg, ip (Rbv = 37+/-2.2%); format: functional; conditions: route intraperitoneal
[4] = tested on: Rattus norvegicus; assay: Antiinflammatory activity against Wistar-Bratislava albino rat assessed as reduction serum nitrate/nitrite concentration at 3.2 mg/kg, ip; format: functional, organism-based; set-up: dose 3.2 mg/kg
In short: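 In rats given turpentine oil 0.6 mL/100 g i.m. plus i.p. treatment in 1% carboxymethyl cellulose suspension, serum nitrate was reduced to nitrite with VCl3 in acidic solution. Griess reagents (SULF, NEDD) were then added, and absorbance at 540 nm was read after about 30-45 min incubation.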

[5] = tested on: Rattus norvegicus; assay: Antiinflammatory activity against Wistar-Bratislava albino rat assessed as neutrophil count at 3.2 mg/kg, ip (Rbv = 55.6+/-1.32%); format: functional; conditions: route intraperitoneal
[6] = species: Rattus norvegicus; assay: Induction of phagocytosis in Wistar-Bratislava albino rat PMNC using Escherichia coli suspension assessed as reduction in phagocytosis index after 30 mins; format: functional
[7] = species: Rattus norvegicus; assay: Induction of phagocytosis in Wistar-Bratislava albino rat PMNC using Escherichia coli suspension assessed as reduction in phagocytosis activity after 30 mins; format: functional

| Compound | Activity [1] | Activity [2] | Activity [3] | Activity [4] | Activity [5] | Activity [6] | Activity [7] |
| --- | --- | --- | --- | --- | --- | --- | --- |
| Cc1ccc(-c2nc(CC(=O)N/N=C\c3ccc(OCc4csc(-c5ccccc5)n4)cc3)cs2)cc1 | 3271.43 /mm3 | 1.86% | 21.43% | inactive | 52.57% | – | – |
| Cc1nc(-c2ccccc2)sc1C(=O)COc1ccc(/C=N\NC(=O)Cc2csc(-c3cccc(C(F)(F)F)c3)n2)cc1 | 10200 /mm3 | 2% | 18% | Active | 78% | Active | – |
| O=C(COc1ccc2c(=O)cc(-c3ccccc3)oc2c1)N/N=C/c1cccc(OCc2csc(-c3ccccc3)n2)c1 | 12100 /mm3 | 2.6% | 24% | Active | 71.71% | – | – |
| Cc1ccc(-c2nc(CC(=O)N/N=C\c3ccc(OCc4csc(-c5ccc(Br)cc5)n4)cc3)cs2)cc1 | 7314.28 /mm3 | 2.71% | 28.57% | – | 68.28% | – | – |
| Cc1ccc(-c2nc(CC(=O)N/N=C/c3ccccc3OCc3csc(-c4ccc(Br)cc4)n3)cs2)cc1 | 9300 /mm3 | 2.86% | 29.14% | inactive | 67.71% | – | – |
| O=C(Cc1csc(-c2cccc(C(F)(F)F)c2)n1)N/N=C\c1ccc(OCc2csc(-c3ccc(Br)cc3)n2)cc1 | 7402.85 /mm3 | 3.14% | 32% | inactive | 63.14% | – | – |
| Cc1cnc(NC(=O)C2=C(O)c3ccccc3S(=O)(=O)N2C)s1 [MELOXICAM] | 7660 /mm3 | 2% | 32.28% | – | 66.57% | – | – |
| Cc1ccc(-c2nc(CC(=O)N/N=C\c3ccc(OCC(=O)c4sc(-c5ccccc5)nc4C)cc3)cs2)cc1 | 8742.85 /mm3 | 2.43% | 32.14% | Active | 66% | Active | Active |
| O=C(Cc1csc(-c2cccc(C(F)(F)F)c2)n1)N/N=C/c1ccccc1OCc1csc(-c2ccc(Br)cc2)n1 | 7837.14 /mm3 | 2.57% | 24.71% | – | 68.85% | Active | Active |
| O=C(Cc1csc(-c2cccc(C(F)(F)F)c2)n1)N/N=C/c1cccc(OCc2csc(-c3ccccc3)n2)c1 | 9540 /mm3 | 2.4% | 32.28% | – | 61.71% | Active | Active |
| O=C(Cc1csc(-c2cccc(C(F)(F)F)c2)n1)N/N=C\c1ccc(OCc2csc(-c3ccccc3)n2)cc1 | 5664.28 /mm3 | 2% | 20.71% | inactive | 82.28% | Active | Active |
| Cc1ccc(-c2nc(CC(=O)N/N=C/c3cccc(OCc4csc(-c5ccccc5)n4)c3)cs2)cc1 | 8620 /mm3 | 2.86% | 19.71% | inactive | 73.29% | – | – |
| O=C(COc1ccc2c(=O)cc(-c3ccccc3)oc2c1)N/N=C\c1ccc(OCc2csc(-c3ccccc3)n2)cc1 | 8228.57 /mm3 | 3.71% | 23.57% | inactive | 76% | Active | Active |
| O=C(COc1ccc2c(=O)cc(-c3ccccc3)oc2c1)N/N=C/c1cccc(OCc2csc(-c3ccc(Br)cc3)n2)c1 | 8000 /mm3 | 3.28% | 39.86% | Active | 57.43% | Active | Active |
| O=C(Cc1csc(-c2cccc(C(F)(F)F)c2)n1)N/N=C/c1cccc(OCc2csc(-c3ccc(Br)cc3)n2)c1 | 6914.28 /mm3 | 2.86% | 23.43% | Active | 70.86% | – | Active |
